The target in series [1] is T1, Acetylcholinesterase (Electrophorus electricus, UniProt O42275). Put plainly: Mixed inhibition of electric eel AChE using acetylcholine iodide as substrate preincubated for 20 mins followed by substrate addition and measured every minute for 30 mins by Lineweaver-Burk plot analysis.
A further series deals with NIH3T3. Put plainly: Cytotoxicity against mouse NIH/3T3 cells measured after 96 hrs by SRB assay. To be noted: for Activity: mouse, nih3t3, 96 h; for EC50: Mus musculus, NIH3T3, 96 h. The format is cell-based. The method in brief:
(§1)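 Cells seeded on day 0 and exposed from 24 h to at least six concentrations (1, 3, 7, 12, 20, 30 µM), with final DMSO/DMF at most 0.5%. After 96 h treatment, fixed in 10% TCA for 24 h at 4 °C and stained about 20 min with 0.4% SRB in 1% acetic acid. Bound dye dissolved in 10 mM Tris base, read at 570 nm. EC50 from 4-parameter Hill fit (top 100, bottom 0), three independent experiments in triplicate.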

A further series deals with MCF7. Briefly: Cytotoxicity against human MCF7 cells measured after 96 hrs by SRB assay. Type of series: cell-based. The note with it: for Activity: human, mcf7, 96 h; for EC50: Homo sapiens, MCF7, 96 h. The method in brief: as §1
In general terms: The SRB assay estimates cell density from bound dye.

A further series has as its system SW-1736. Briefly: Cytotoxicity against human SW1736 cells measured after 96 hrs by SRB assay. The note with it: for Activity: human, sw-1736, 96 h; for EC50: Homo sapiens, SW-1736, 96 h. Type of series: cell-based. The method in brief: as §1
For another series, the system named is HT-29. Put plainly: Cytotoxicity against human HT-29 cells measured after 96 hrs by SRB assay. Type of series: cell-based. The note with it: for Activity: human, ht-29, 96 h; for EC50: Homo sapiens, HT-29, 96 h. The essentials: as §1
Another series relates to A2780. Put plainly: Cytotoxicity against human A2780 cells measured after 96 hrs by SRB assay. The format is cell-based. To be noted: for Activity: human, a2780, 96 h; for EC50: Homo sapiens, A2780, 96 h. The method in brief:
as §1

For a further series, the system named is FaDu. Put plainly: Cytotoxicity against human FADU cells measured after 96 hrs by SRB assay. The format is cell-based. To be noted: for Activity: human, fadu; for EC50: Homo sapiens, FaDu. The method in brief:
as §1

For series [2], the target named is T1, Acetylcholinesterase. Briefly: Mixed inhibition of electric eel AChE using butyrylcholine iodide as substrate preincubated for 20 mins followed by substrate addition and measured every minute for 30 mins Dixon/Cornish-Bowden plot analysis.
The nature of series [3]: Solubility of the compound. Type of series: physicochemical.

T1 sequence (O42275 whole entry): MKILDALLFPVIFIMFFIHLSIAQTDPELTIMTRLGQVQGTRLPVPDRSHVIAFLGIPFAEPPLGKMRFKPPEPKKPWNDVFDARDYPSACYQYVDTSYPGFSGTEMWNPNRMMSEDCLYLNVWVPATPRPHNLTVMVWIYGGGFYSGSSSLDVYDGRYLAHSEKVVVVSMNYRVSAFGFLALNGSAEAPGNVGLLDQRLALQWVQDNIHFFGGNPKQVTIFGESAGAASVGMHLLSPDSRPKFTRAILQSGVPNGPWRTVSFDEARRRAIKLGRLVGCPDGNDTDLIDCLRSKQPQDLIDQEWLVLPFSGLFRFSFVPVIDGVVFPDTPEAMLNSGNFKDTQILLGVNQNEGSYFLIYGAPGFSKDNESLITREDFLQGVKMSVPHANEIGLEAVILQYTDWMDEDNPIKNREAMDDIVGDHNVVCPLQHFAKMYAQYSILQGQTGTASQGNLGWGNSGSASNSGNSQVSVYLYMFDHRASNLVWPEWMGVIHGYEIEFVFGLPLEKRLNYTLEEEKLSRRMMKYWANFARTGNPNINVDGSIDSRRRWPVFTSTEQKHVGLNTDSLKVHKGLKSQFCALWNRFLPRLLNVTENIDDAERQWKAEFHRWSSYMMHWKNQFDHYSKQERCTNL

What is called Ki is a measure of affinity in units of concentration, obtained from inhibition or displacement. A higher Ki goes with weaker binding. On to `COc1cc(/C=C/C(=O)OCCc2ccccc2)cc(OC)c1OCCc1ccccc1`, for which the Ki at Acetylcholinesterase [1] came out at 1.97 µM; at Acetylcholinesterase [2], 2.44 µM. The Activity entry with NIH3T3, in the series with MCF7, in the series on SW-1736, in the series with HT-29, in the series on A2780 and in the series with FaDu was “Non-Toxic” throughout.
For `O=C(/C=C/c1cccc(Cl)c1)OCCc1ccccc1`, the Ki was found to be 14.2 µM on Acetylcholinesterase [1] and 56.6 µM on Acetylcholinesterase [2].
The EC50 is the concentration at which the effect is half-maximal. A high value points to lower potency in that assay. As to `O=C(/C=C/c1ccc(O)c(O)c1)OCCc1ccccc1` [CAFFEIC ACID PHENETHYL ESTER], the EC50 is 21.4 µM in the series on NIH3T3; 12.1 µM with MCF7; 4.7 µM with SW-1736; over 30 µM with HT-29; 3.5 µM with A2780; 12.1 µM in the series on FaDu.
As for `O=C(/C=C/c1cccc(Br)c1)OCCc1ccccc1`, the results for the Ki on Acetylcholinesterase [1] and on Acetylcholinesterase [2] were 8.82 µM and 30.9 µM, respectively.
In the case of `O=C(/C=C/c1ccc(OCc2ccccc2)c(OCc2ccccc2)c1)OCCc1ccccc1O`, the figures for the inhibitory constant (Ki) on Acetylcholinesterase [1] and on Acetylcholinesterase [2] were 8.55 µM and 12.1 µM, respectively.
For the compound `O=C(/C=C/c1ccc(OCc2ccccc2)c(OCc2ccccc2)c1)OCCc1ccccc1OC(=O)/C=C/c1ccc(OCc2ccccc2)c(OCc2ccccc2)c1`, the solubility entry in series [3] is “Insoluble”.
For the compound `COc1ccc(/C=C/C(=O)OCCc2ccccc2)c(OC)c1`, the inhibitory constant (Ki) on Acetylcholinesterase [1] worked out at 11.9 µM; on Acetylcholinesterase [2], 34.8 µM.
Turning to `O=C(/C=C/c1ccc(OCc2ccccc2)c(OCc2ccccc2)c1)OCCc1ccc(OC(=O)/C=C/c2ccc(OCc3ccccc3)c(OCc3ccccc3)c2)c(OC(=O)/C=C/c2ccc(OCc3ccccc3)c(OCc3ccccc3)c2)c1`, the results for the Ki on Acetylcholinesterase [1] and at Acetylcholinesterase [2] were 0.72 µM and 1.8 µM, respectively. The Activity result with NIH3T3, with MCF7, in the series with SW-1736, with HT-29, in the series with A2780 and with FaDu was “Non-Toxic” throughout.
Turning to `COc1ccc(/C=C/C(=O)OCCc2ccccc2)cc1OC`, the EC50 turned out to be 17.7 µM in the series with NIH3T3; 16.2 µM in the series with MCF7; 16.7 µM with SW-1736; 16.7 µM in the series with HT-29; 17 µM with A2780; 17.2 µM in the series on FaDu.
Take `O=C(/C=C/c1ccc(OCc2ccccc2)c(OCc2ccccc2)c1)OCCc1cccc(OC(=O)/C=C/c2ccc(OCc3ccccc3)c(OCc3ccccc3)c2)c1`: the solubility result in [3] is given as “Insoluble”.
As to `O=C(/C=C/c1ccc(OCc2ccccc2)c(OCc2ccccc2)c1)OCCc1ccc(OC(=O)/C=C/c2ccc(OCc3ccccc3)c(OCc3ccccc3)c2)cc1`, in series [3], the solubility entry is reported as “Insoluble”.

The record behind these values is ChEMBL document CHEMBL4393723, “Caffeic acid phenethyl ester (CAPE)-derivatives act as selective inhibitors of acetylcholinesterase” (Eur J Med Chem, 2019).
